Data reported in ChEMBL document CHEMBL1131255, “Benzylimidazolines as h5-HT1B/1D serotonin receptor ligands: a structure-affinity investigation” (J Med Chem, 1998).

Experiments:
[1] = biological target: T1, 5-hydroxytryptamine receptor 1D (Homo sapiens, UniProt P28221); assay: Binding affinity towards human 5-hydroxytryptamine 1D receptor using [3H]5-HT trifluoroacetate as radioligand
[2] = biological target: T2, 5-hydroxytryptamine receptor 1B (Homo sapiens, UniProt P28222); assay: Binding affinity towards human 5-hydroxytryptamine 1B receptor using [3H]5-HT trifluoroacetate as radioligand
Outline: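 Membrane homogenate (0.1 mg protein/well) incubated in triplicate with [3H]-5-HT (2.5 nM final) in 50 mM Tris, 10 mM MgSO4, 0.5 mM EDTA, 10 µM pargyline, 0.1% ascorbic acid, pH 7.4. Incubation 60 min at room temperature. Nonspecific binding defined with 20 µM 5-HT. Filtration over GF/B, scintillation counting.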

[3] = biological target: Serotonin 1 receptors; 5-HT1B & 5-HT1D (Homo sapiens) (UniProt P28222+P28221); assay: Binding Selectivity was determined [Selectivity = Ki against h5-HT1B receptor / Ki against h5-HT1D receptor]; type: protein assay
[4] = biological target: T2, 5-hydroxytryptamine receptor 1B; assay: Adenyl cyclase activity was expressed as percent forskolin response against 5-hydroxytryptamine 1B receptor at concentration 1 uM; type: functional
Outline: (§1)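 Agonist test in CHO Pro 5 cells stably transfected with human h5-HT1B or h5-HT1D receptors. Compound added to culture medium with 10 µM forskolin and 0.5 mM IBMX, 30 min at 37 °C. Stopped with cold ethanolic 5 mM EDTA (2:1 v/v) to extract cAMP. cAMP measured by enzyme immunoassay; mean ± SEM from three or more experiments.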

[5] = biological target: T1, 5-hydroxytryptamine receptor 1D; assay: Adenyl cyclase activity was expressed as percent forskolin response against 5-hydroxytryptamine 1D receptor at concentration 1 uM; type: functional; outline: as §1
[6] = biological target: T2, 5-hydroxytryptamine receptor 1B; assay: Adenyl cyclase activity was expressed as percent forskolin response against 5-hydroxytryptamine 1B receptor at concentration 10 uM; type: functional; outline: as §1
[7] = Tested for 5-hydroxytryptamine 1D like receptor-mediated vascular effect in rabbit saphenous vein (RSV)
[8] = biological target: T1, 5-hydroxytryptamine receptor 1D; assay: Adenyl cyclase activity was expressed as percent forskolin response against 5-hydroxytryptamine 1D receptor at concentration 10 uM; type: functional; outline: as §1
[9] = biological target: Adrenergic receptor alpha; assay: Binding affinity towards Alpha-1 adrenergic receptor; type: protein assay, Canis lupus familiaris
[10] = biological target: T3, Adrenergic receptor alpha-2 (Homo sapiens, UniProt P08913+P18825+P18089); assay: Binding affinity towards Alpha-2 adrenergic receptor; type: protein assay
T3 sequence (P08913 whole entry): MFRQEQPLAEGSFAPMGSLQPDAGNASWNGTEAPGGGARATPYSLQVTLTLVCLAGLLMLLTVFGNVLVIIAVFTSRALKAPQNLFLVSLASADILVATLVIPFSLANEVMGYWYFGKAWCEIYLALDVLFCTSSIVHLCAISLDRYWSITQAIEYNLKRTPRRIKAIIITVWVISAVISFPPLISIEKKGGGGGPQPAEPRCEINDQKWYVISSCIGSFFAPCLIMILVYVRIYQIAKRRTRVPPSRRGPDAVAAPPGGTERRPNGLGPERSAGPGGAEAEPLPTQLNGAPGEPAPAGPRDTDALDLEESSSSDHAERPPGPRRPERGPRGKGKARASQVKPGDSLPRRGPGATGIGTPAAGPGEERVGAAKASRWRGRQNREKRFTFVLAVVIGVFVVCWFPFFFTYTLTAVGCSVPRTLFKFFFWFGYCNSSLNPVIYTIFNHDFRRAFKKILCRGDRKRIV
T3 sequence (P18825 whole entry): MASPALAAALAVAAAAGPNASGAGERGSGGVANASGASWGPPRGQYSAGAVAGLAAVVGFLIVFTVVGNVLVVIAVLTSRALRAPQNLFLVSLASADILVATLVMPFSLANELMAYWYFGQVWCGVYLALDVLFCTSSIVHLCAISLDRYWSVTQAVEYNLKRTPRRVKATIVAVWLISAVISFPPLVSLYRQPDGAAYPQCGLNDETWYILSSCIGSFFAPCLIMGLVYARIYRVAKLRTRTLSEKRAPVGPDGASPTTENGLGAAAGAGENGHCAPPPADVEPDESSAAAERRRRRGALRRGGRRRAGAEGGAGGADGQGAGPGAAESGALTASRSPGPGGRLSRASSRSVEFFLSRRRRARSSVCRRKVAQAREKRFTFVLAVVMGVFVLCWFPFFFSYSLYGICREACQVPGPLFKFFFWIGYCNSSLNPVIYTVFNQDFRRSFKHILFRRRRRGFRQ
T3 sequence (P18089 whole entry): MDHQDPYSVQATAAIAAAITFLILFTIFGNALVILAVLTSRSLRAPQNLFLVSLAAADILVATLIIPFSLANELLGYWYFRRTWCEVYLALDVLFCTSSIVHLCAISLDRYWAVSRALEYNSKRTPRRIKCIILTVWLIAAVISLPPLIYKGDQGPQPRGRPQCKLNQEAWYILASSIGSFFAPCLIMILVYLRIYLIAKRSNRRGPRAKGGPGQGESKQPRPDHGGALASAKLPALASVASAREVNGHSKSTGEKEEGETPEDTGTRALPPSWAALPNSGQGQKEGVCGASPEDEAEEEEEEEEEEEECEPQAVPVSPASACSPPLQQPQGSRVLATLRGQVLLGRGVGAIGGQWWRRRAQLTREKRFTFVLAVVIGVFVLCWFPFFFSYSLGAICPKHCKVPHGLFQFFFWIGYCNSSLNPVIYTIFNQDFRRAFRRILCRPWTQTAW

T2 sequence (P28222 whole entry): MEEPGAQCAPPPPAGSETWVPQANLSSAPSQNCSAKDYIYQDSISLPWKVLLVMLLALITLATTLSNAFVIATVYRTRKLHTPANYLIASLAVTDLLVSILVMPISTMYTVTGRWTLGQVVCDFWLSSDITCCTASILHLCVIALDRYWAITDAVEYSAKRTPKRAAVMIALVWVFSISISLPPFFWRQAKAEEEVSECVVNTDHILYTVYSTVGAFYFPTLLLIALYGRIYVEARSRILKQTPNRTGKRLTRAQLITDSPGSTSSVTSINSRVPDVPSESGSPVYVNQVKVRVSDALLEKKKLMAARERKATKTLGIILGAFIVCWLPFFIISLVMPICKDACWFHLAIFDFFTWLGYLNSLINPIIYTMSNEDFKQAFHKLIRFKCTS
T1 sequence (P28221 whole entry): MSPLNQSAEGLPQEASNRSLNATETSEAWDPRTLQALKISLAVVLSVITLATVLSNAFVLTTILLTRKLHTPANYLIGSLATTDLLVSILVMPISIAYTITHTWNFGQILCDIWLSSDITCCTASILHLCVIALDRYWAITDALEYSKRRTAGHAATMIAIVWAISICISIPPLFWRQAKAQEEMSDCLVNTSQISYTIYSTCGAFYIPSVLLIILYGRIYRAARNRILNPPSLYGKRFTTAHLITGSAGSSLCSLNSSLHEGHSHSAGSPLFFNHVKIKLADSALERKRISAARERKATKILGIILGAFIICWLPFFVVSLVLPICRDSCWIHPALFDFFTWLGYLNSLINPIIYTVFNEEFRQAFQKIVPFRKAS

Row | SMILES | Ki [1] [µM] | Ki [2] [µM] | Selectivity [3] | other results
1 | CCc1ccc(CC2=NCCN2)cc1 | > 10 | > 10 | – | –
2 | Oc1cccc(CC2=NCCN2)c1 | > 10 | 3.74 | < 1 | –
3 | CCCCc1ccc(CC2=NCCN2)cc1 | 2.52 | > 10 | > 4 | –
4 | Cc1cc(C)c(CC2=NCCN2)c(C)c1 | 0.072 | – | 48 | Response [4]: 49%; Response [5]: 23%; Response [6]: 52%; EC50 [7]: 0.15 µM; Response [8]: 49%
5 | CN1CCN=C1Cc1ccccc1 | – | > 10 | – | –
6 | COc1cccc(CC2=NCCN2)c1 | – | 1.63 | – | –
7 | CC(C)(C)c1ccc(CC2=NCCN2)cc1 | – | 6.83 | 65 | Ki [9]: 2.625 µM; Response [4]: 99%; Ki [10]: 1.12 µM; Response [5]: 69%; Response [6]: 86%; EC50 [7]: > 10 µM; Response [8]: 65%
8 | CCCc1ccc(CC2=NCCN2)cc1 | 2.38 | > 10 | > 4 | –
9 | Brc1ccc(CC2=NCCN2)cc1 | 4.39 | > 10 | > 2 | –
10 | c1ccc(CC2=NCCN2)cc1 [TOLAZOLINE] | > 10 | > 10 | – | –
11 | O=[N+]([O-])c1ccc(CC2=NCCN2)cc1 | > 10 | > 10 | – | –
12 | CNCCc1c(C)cc(C(C)(C)C)cc1C | > 5 | > 10 | – | –
13 | Cc1ccc(O)c(C)c1CC1=NCCN1 | 1.03 | 5.79 | 6 | –
14 | Nc1ccc(CC2=NCCN2)cc1 | > 10 | > 10 | – | –
15 | CC(C)c1ccc(CC2=NCCN2)cc1 | – | – | 8 | –
16 | Cc1ccc(CC2=NCCN2)c(C)c1O | 1.9 | 2 | 1 | –
17 | Cc1cc(C(C)(C)C)cc(C)c1CCN | 1.36 | > 10 | – | –
18 | Cc1cc(C(C)C)cc(C)c1CC1=NCCN1 | 0.0011 | – | 34 | Ki [9]: 0.065 µM; Response [4]: 53%; Ki [10]: > 0.5 µM; Response [5]: 34%; Response [6]: 56%; EC50 [7]: 0.138 µM; Response [8]: 34%
19 | c1ccc(-c2ccc(CC3=NCCN3)cc2)cc1 | > 10 | > 10 | – | –
20 | Cc1cc(C(C)(C)C)c(O)c(C)c1CC1=NCCN1 [OXYMETAZOLINE] | – | 0.0003 | – | Response [4]: 57%; Response [5]: 40%; Response [6]: 40%; Response [8]: 35%
21 | Cc1cccc(C)c1CC1=NCCN1 | 2.21 | > 10 | > 4 | –
22 | Cc1cc(C(C)(C)C)ccc1CC1=NCCN1 | – | – | 105 | Ki [9]: 0.154 µM; Response [4]: 63%; Ki [10]: > 0.5 µM; Response [5]: 51%; Response [6]: 58%; EC50 [7]: 1.67 µM; Response [8]: 50%
23 | Cc1cc(C(C)(C)C)cc(C)c1CC1=NCCN1C | – | > 5 | – | –
24 | Cc1cc(Br)cc(C)c1CC1=NCCN1 | – | – | 21 | –
25 | Cc1ccc(CC2=NCCN2)c(C)c1OCc1ccccc1 | 1.1 | 3.87 | 4 | –
26 | Cc1cc(C(C)(C)C)cc(C)c1CC1=NCCN1 [XYLOMETAZOLINE] | – | 0.014 | – | Ki [9]: 0.091 µM; Response [4]: 51%; Ki [10]: > 0.5 µM; Response [5]: 38%; Response [6]: 64%; Response [8]: 41%
